Measurements from article PMC6606825 (Journal of Ginseng Research, 2018).
Marks after values point to notes of the source that are not given here.

Experiment: Pharmacokinetics of CK and its metabolite 20
Type: in vivo, healthy Chinese volunteers
How it was run: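 Healthy adults given one oral tablet dose fasting (overnight, or 10 h in a crossover food-effect arm); 30 subjects from the 100/200/400 mg groups were pooled with 24 from 200 mg fasting periods. Plasma was stored at −70°C, extracted with MTBE plus internal standards and assayed by LC-MS/MS. Cmax was observed and AUClast calculated by linear trapezoid, each divided by dose. The metabolite/parent ratio was also calculated. Genotyping used Sequenom MassARRAY, and log-transformed values were compared by one-way ANOVA.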

SMILES: CC(C)=CCC[C@](C)(O)[C@H]1CC[C@]2(C)[C@@H]1[C@H](O)C[C@@H]1[C@@]3(C)CC[C@H](O)C(C)(C)[C@@H]3CC[C@]12C [20(S)-PPD, 20(S)-protopanaxadiol]
- 20(S)-PPD AUClast/D (CFTR rs2106155 CC, mean (SD)): 0.76 (0.87)
- 20(S)-PPD Cmax/D (CFTR rs2106155 CC, mean (SD)): 0.02 (0.02)
- Ratio 20(S)-PPD/CK AUClast/D (CFTR rs2106155 CC, mean (SD)): 3.73 (6.73) %
- Ratio 20(S)-PPD/CK Cmax/D (CFTR rs2106155 CC, mean (SD)): 0.80 (1.29) %
- 20(S)-PPD AUClast/D (CFTR rs2237726 CC, mean (SD)): 0.72 (0.85)
- 20(S)-PPD Cmax/D (CFTR rs2237726 CC, mean (SD)): 0.02 (0.02)
- Ratio 20(S)-PPD/CK AUClast/D (CFTR rs2237726 CC, mean (SD)): 3.53 (6.59) %
- Ratio 20(S)-PPD/CK Cmax/D (CFTR rs2237726 CC, mean (SD)): 0.80 (1.27) %
- 20(S)-PPD AUClast/D (CFTR rs2237726 CT, mean (SD)): 0.84 (0.78)
- 20(S)-PPD Cmax/D (CFTR rs2237726 CT, mean (SD)): 0.03 (0.03)
- Ratio 20(S)-PPD/CK AUClast/D (CFTR rs2237726 CT, mean (SD)): 4.43 (5.17) %
- Ratio 20(S)-PPD/CK Cmax/D (CFTR rs2237726 CT, mean (SD)): 1.42 (2.13) %
- 20(S)-PPD AUClast/D (CFTR rs2237726 TT, mean (SD)): 1.10 (0.47)
- 20(S)-PPD Cmax/D (CFTR rs2237726 TT, mean (SD)): 0.03 (0.02)
- Ratio 20(S)-PPD/CK AUClast/D (CFTR rs2237726 TT, mean (SD)): 7.40 (10.14) %
- Ratio 20(S)-PPD/CK Cmax/D (CFTR rs2237726 TT, mean (SD)): 1.63 (2.04) %
- 20(S)-PPD AUClast/D (CFTR rs4148711 AA, mean (SD)): 0.97 (0.49)
- 20(S)-PPD Cmax/D (CFTR rs4148711 AA, mean (SD)): 0.04 (0.02)
- Ratio 20(S)-PPD/CK AUClast/D (CFTR rs4148711 AA, mean (SD)): 5.87 (7.37) %
- Ratio 20(S)-PPD/CK Cmax/D (CFTR rs4148711 AA, mean (SD)): 1.40 (1.51) %
- 20(S)-PPD AUClast/D (CFTR rs4148711 AT, mean (SD)): 0.90 (0.98)
- 20(S)-PPD Cmax/D (CFTR rs4148711 AT, mean (SD)): 0.03 (0.04)
- Ratio 20(S)-PPD/CK AUClast/D (CFTR rs4148711 AT, mean (SD)): 4.70 (7.26) %
- Ratio 20(S)-PPD/CK Cmax/D (CFTR rs4148711 AT, mean (SD)): 1.40 (2.23) %
- 20(S)-PPD AUClast/D (CFTR rs4148711 TT, mean (SD)): 0.63 (0.57)
- 20(S)-PPD Cmax/D (CFTR rs4148711 TT, mean (SD)): 0.02 (0.02)
- Ratio 20(S)-PPD/CK AUClast/D (CFTR rs4148711 TT, mean (SD)): 2.87 (3.42) %
- Ratio 20(S)-PPD/CK Cmax/D (CFTR rs4148711 TT, mean (SD)): 0.66 (0.71) %
- 20(S)-PPD AUClast/D (NR1I2 rs1464602 AA, mean (SD)): 0.69 (0.50)
- 20(S)-PPD Cmax/D (NR1I2 rs1464602 AA, mean (SD)): 0.02 (0.02)
- Ratio 20(S)-PPD/CK AUClast/D (NR1I2 rs1464602 AA, mean (SD)): 3.33 (3.32) %
- Ratio 20(S)-PPD/CK Cmax/D (NR1I2 rs1464602 AA, mean (SD)): 0.85 (0.79) %
- 20(S)-PPD AUClast/D (NR1I2 rs1464602 AG, mean (SD)): 0.85 (0.89)
- 20(S)-PPD Cmax/D (NR1I2 rs1464602 AG, mean (SD)): 0.03 (0.03)
- Ratio 20(S)-PPD/CK AUClast/D (NR1I2 rs1464602 AG, mean (SD)): 3.45 (6.88) %
- Ratio 20(S)-PPD/CK Cmax/D (NR1I2 rs1464602 AG, mean (SD)): 0.80 (1.32) %
- 20(S)-PPD AUClast/D (NR1I2 rs1464602 GG, mean (SD)): 1.09 (1.05)
- 20(S)-PPD Cmax/D (NR1I2 rs1464602 GG, mean (SD)): 0.04 (0.04)
- Ratio 20(S)-PPD/CK AUClast/D (NR1I2 rs1464602 GG, mean (SD)): 7.81 (8.88) %
- Ratio 20(S)-PPD/CK Cmax/D (NR1I2 rs1464602 GG, mean (SD)): 2.40 (3.04) %
- 20(S)-PPD AUClast/D (NR1I2 rs1523127 AA, mean (SD)): 0.87 (0.86)
- 20(S)-PPD Cmax/D (NR1I2 rs1523127 AA, mean (SD)): 0.03 (0.03)
- Ratio 20(S)-PPD/CK AUClast/D (NR1I2 rs1523127 AA, mean (SD)): 4.60 (7.04) %
- Ratio 20(S)-PPD/CK Cmax/D (NR1I2 rs1523127 AA, mean (SD)): 1.27 (1.98) %
- 20(S)-PPD AUClast/D (NR1I2 rs1523127 CA, mean (SD)): 0.73 (0.52)
- 20(S)-PPD Cmax/D (NR1I2 rs1523127 CA, mean (SD)): 0.02 (0.02)
- Ratio 20(S)-PPD/CK AUClast/D (NR1I2 rs1523127 CA, mean (SD)): 3.64 (3.52) %
- Ratio 20(S)-PPD/CK Cmax/D (NR1I2 rs1523127 CA, mean (SD)): 0.87 (0.80) %
- 20(S)-PPD AUClast/D (NR1I2 rs1523127 CC, n = 1): 0.32 (−) ^2)
- 20(S)-PPD Cmax/D (NR1I2 rs1523127 CC, n = 1): 0.01 (−) ^2)
- Ratio 20(S)-PPD/CK AUClast/D (NR1I2 rs1523127 CC, n = 1): 1.14 (−) ^2) %
- Ratio 20(S)-PPD/CK Cmax/D (NR1I2 rs1523127 CC, n = 1): 0.22 (−) ^2) %
- 20(S)-PPD AUClast/D (NR1I2 rs2276707 CC, mean (SD)): 0.79 (0.54)
- 20(S)-PPD Cmax/D (NR1I2 rs2276707 CC, mean (SD)): 0.03 (0.02)
- Ratio 20(S)-PPD/CK AUClast/D (NR1I2 rs2276707 CC, mean (SD)): 5.07 (6.48) %
- Ratio 20(S)-PPD/CK Cmax/D (NR1I2 rs2276707 CC, mean (SD)): 1.15 (1.37) %
- 20(S)-PPD AUClast/D (NR1I2 rs2276707 CT, mean (SD)): 0.79 (0.77)
- 20(S)-PPD Cmax/D (NR1I2 rs2276707 CT, mean (SD)): 0.03 (0.03)
- Ratio 20(S)-PPD/CK AUClast/D (NR1I2 rs2276707 CT, mean (SD)): 3.49 (4.74) %
- Ratio 20(S)-PPD/CK Cmax/D (NR1I2 rs2276707 CT, mean (SD)): 1.12 (1.87) %
- 20(S)-PPD AUClast/D (NR1I2 rs2276707 TT, mean (SD)): 1.04 (1.19)
- 20(S)-PPD Cmax/D (NR1I2 rs2276707 TT, mean (SD)): 0.03 (0.03)
- Ratio 20(S)-PPD/CK AUClast/D (NR1I2 rs2276707 TT, mean (SD)): 5.91 (10.37) %
- Ratio 20(S)-PPD/CK Cmax/D (NR1I2 rs2276707 TT, mean (SD)): 1.27 (1.99) %
- 20(S)-PPD AUClast/D (NR1I2 rs2472682 AA, mean (SD)): 1.08 (1.14)
- 20(S)-PPD Cmax/D (NR1I2 rs2472682 AA, mean (SD)): 0.04 (0.04)
- Ratio 20(S)-PPD/CK AUClast/D (NR1I2 rs2472682 AA, mean (SD)): 7.47 (9.73) %
- Ratio 20(S)-PPD/CK Cmax/D (NR1I2 rs2472682 AA, mean (SD)): 2.06 (2.76) %
- 20(S)-PPD AUClast/D (NR1I2 rs2472682 CA, mean (SD)): 0.66 (0.50)
- 20(S)-PPD Cmax/D (NR1I2 rs2472682 CA, mean (SD)): 0.02 (0.02)
- Ratio 20(S)-PPD/CK AUClast/D (NR1I2 rs2472682 CA, mean (SD)): 2.12 (1.73) %
- Ratio 20(S)-PPD/CK Cmax/D (NR1I2 rs2472682 CA, mean (SD)): 0.59 (0.51) %
- 20(S)-PPD AUClast/D (NR1I2 rs2472682 CC, mean (SD)): 0.87 (0.59)
- 20(S)-PPD Cmax/D (NR1I2 rs2472682 CC, mean (SD)): 0.03 (0.02)
- Ratio 20(S)-PPD/CK AUClast/D (NR1I2 rs2472682 CC, mean (SD)): 5.01 (4.45) %
- Ratio 20(S)-PPD/CK Cmax/D (NR1I2 rs2472682 CC, mean (SD)): 1.17 (0.97) %
- 20(S)-PPD AUClast/D (NR1I2 rs6785049 AA, mean (SD)): 0.75 (0.59)
- 20(S)-PPD Cmax/D (NR1I2 rs6785049 AA, mean (SD)): 0.03 (0.02)
- Ratio 20(S)-PPD/CK AUClast/D (NR1I2 rs6785049 AA, mean (SD)): 5.90 (7.79) %
- Ratio 20(S)-PPD/CK Cmax/D (NR1I2 rs6785049 AA, mean (SD)): 1.37 (1.63) %
- 20(S)-PPD AUClast/D (NR1I2 rs6785049 AG, mean (SD)): 0.72 (0.54)
- 20(S)-PPD Cmax/D (NR1I2 rs6785049 AG, mean (SD)): 0.03 (0.02)
- Ratio 20(S)-PPD/CK AUClast/D (NR1I2 rs6785049 AG, mean (SD)): 2.64 (2.47) %
- Ratio 20(S)-PPD/CK Cmax/D (NR1I2 rs6785049 AG, mean (SD)): 0.69 (0.58) %
- 20(S)-PPD AUClast/D (NR1I2 rs6785049 GG, mean (SD)): 1.11 (1.21)
- 20(S)-PPD Cmax/D (NR1I2 rs6785049 GG, mean (SD)): 0.04 (0.04)
- Ratio 20(S)-PPD/CK AUClast/D (NR1I2 rs6785049 GG, mean (SD)): 6.66 (9.43) %
- Ratio 20(S)-PPD/CK Cmax/D (NR1I2 rs6785049 GG, mean (SD)): 1.98 (2.90) %
- 20(S)-PPD AUClast/D (NR1I2 rs7643645 AA, mean (SD)): 0.95 (0.87)
- 20(S)-PPD Cmax/D (NR1I2 rs7643645 AA, mean (SD)): 0.03 (0.03)
- Ratio 20(S)-PPD/CK AUClast/D (NR1I2 rs7643645 AA, mean (SD)): 5.31 (8.06) %
- Ratio 20(S)-PPD/CK Cmax/D (NR1I2 rs7643645 AA, mean (SD)): 1.16 (1.57) %
- 20(S)-PPD AUClast/D (NR1I2 rs7643645 AG, mean (SD)): 0.66 (0.76)
- 20(S)-PPD Cmax/D (NR1I2 rs7643645 AG, mean (SD)): 0.03 (0.03)
- Ratio 20(S)-PPD/CK AUClast/D (NR1I2 rs7643645 AG, mean (SD)): 3.34 (5.02) %
- Ratio 20(S)-PPD/CK Cmax/D (NR1I2 rs7643645 AG, mean (SD)): 1.21 (2.09) %
- 20(S)-PPD AUClast/D (NR1I2 rs7643645 GG, mean (SD)): 1.14 (0.42)
- 20(S)-PPD Cmax/D (NR1I2 rs7643645 GG, mean (SD)): 0.04 (0.02)
- Ratio 20(S)-PPD/CK AUClast/D (NR1I2 rs7643645 GG, mean (SD)): 4.98 (4.18) %
- Ratio 20(S)-PPD/CK Cmax/D (NR1I2 rs7643645 GG, mean (SD)): 1.03 (0.83) %
